According to ChEMBL document CHEMBL4002606, “Discovery of FZU-03,010 as a self-assembling anticancer amphiphile for acute myeloid leukemia” (Bioorg Med Chem Lett, 2017):
Blank lines part the entries; values can stand above or below the molecule they belong to. Activity calls are given as the source filed them. The calls are words filed in the database; no cut-off is given here.

Legend:
HL-60 [1] = test: Growth inhibition of human HL60 cells at 10 uM after 48 hrs by MTT assay relative to control; type: functional; details: for inhibition of growth at 10 µM: HL-60, 48 h, read-out: GI
HL-60 [2] = test: Induction of apoptosis in human HL60 cells assessed as late apoptotic cells at 80 uM after 24 hrs by Annexin V-PE/7AAD staining based flow cytometry (reference value: 3.64%); type: functional
HL-60 [3] = test: Induction of apoptosis in human HL60 cells assessed as early apoptotic cells at 80 uM after 24 hrs by Annexin V-PE/7AAD staining based flow cytometry (reference value: 4.42%); type: functional
HL-60 [4] = test: Growth inhibition of human HL60 cells at 40 uM after 48 hrs by MTT assay relative to control; type: functional; details: for inhibition of growth at 40 µM: HL-60, 48 h, read-out: GI
HL-60 [5] = test: Induction of apoptosis in human HL60 cells assessed as necrotic cells at 80 uM after 24 hrs by Annexin V-PE/7AAD staining based flow cytometry (reference value: 1.08%); type: functional
HL-60 [6] = test: Induction of apoptosis in human HL60 cells assessed as live cells at 80 uM after 24 hrs by Annexin V-PE/7AAD staining based flow cytometry (reference value: 90.9%); type: functional
HL-60 [7] = test: Induction of apoptosis in human HL60 cells assessed as caspase-9 cleavage after 24 hrs by Western blot method; type: functional, cell-based
Outline: (§1)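 HL-60 cells treated at different concentrations; lysates probed with specific antibodies against procaspase-3, cleaved caspase-9, PARP, Bcl-2, phospho-P70S6K and phospho-Akt; actin used as loading control.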

Homo sapiens [8] = organism: Homo sapiens; test: Inhibition of PI3K in human HL60 cells assessed as reduction in Akt phosphorylation at Ser473-residue up to 80 uM after 24 hrs by Western blot method; type: cell-based; outline: as §1
HL-60 [9] = test: Growth inhibition of human HL60 cells at 20 uM after 48 hrs by MTT assay relative to control; type: functional; details: for inhibition of growth at 20 µM: HL-60, 48 h, read-out: GI
[10] = target: Serine/threonine-protein kinase mTOR (Homo sapiens) (UniProt P42345); test: Inhibition of mTOR in human HL60 cells assessed as reduction in P70S6K phosphorylation at Thr389-residue up to 80 uM after 24 hrs by Western blot method; type: cell-based; outline: as §1
HL-60 [11] = test: Growth inhibition of human HL60 cells at 2.5 uM after 48 hrs by MTT assay relative to control; type: functional; details: for inhibition of growth at 2.5 µM: HL-60, 48 h, read-out: GI
HL-60 [12] = test: Growth inhibition of human HL60 cells at 0.63 uM after 48 hrs by MTT assay relative to control; type: functional; details: for inhibition of growth at 0.63 µM: HL-60, 48 h, read-out: GI
HL-60 [13] = test: Induction of apoptosis in human HL60 cells assessed as PARP cleavage up to 80 uM after 24 hrs by Western blot method; type: functional, cell-based; outline: as §1
HL-60 [14] = test: Induction of apoptosis in human HL60 cells assessed as downregulation of Bcl2 expression up to 80 uM after 24 hrs by Western blot method; type: functional, cell-based; outline: as §1
HL-60 [15] = test: Growth inhibition of human HL60 cells after 48 hrs by MTT assay; type: functional, cell-based; details: HL-60, 48 h
Outline: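 HL-60 human promyelocytic leukemia cells; proliferation inhibition of the cells measured and reported as IC50; values are mean ± SE of at least three independent experiments.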

HL-60 [16] = test: Growth inhibition of human HL60 cells at 5 uM after 48 hrs by MTT assay relative to control; type: functional; details: for inhibition of growth at 5 µM: HL-60, 48 h, read-out: GI
HL-60 [17] = test: Growth inhibition of human HL60 cells at 1.25 uM after 48 hrs by MTT assay relative to control; type: functional; details: for inhibition of growth at 1.25 µM: HL-60, 48 h, read-out: GI
HL-60 [18] = test: Induction of apoptosis in human HL60 cells assessed as downregulation of procaspase-3 expression after 24 hrs by Western blot method; type: functional, cell-based; outline: as §1
HL-60 [19] = test: Induction of apoptosis in human HL60 cells assessed as live cells at 2 uM after 24 hrs by Annexin V-PE/7AAD staining based flow cytometry (reference value: 90.9%); type: functional
HL-60 [20] = test: Induction of apoptosis in human HL60 cells assessed as early apoptotic cells at 2 uM after 24 hrs by Annexin V-PE/7AAD staining based flow cytometry (reference value: 4.42%); type: functional
[21] = Stability of the compound in DMSO/deionized water post nanoparticle formation after 3 weeks; type: physicochemical; details: 504 h
HL-60 [22] = test: Induction of apoptosis in human HL60 cells assessed as late apoptotic cells at 2 uM after 24 hrs by Annexin V-PE/7AAD staining based flow cytometry (reference value: 3.64%); type: functional
HL-60 [23] = test: Induction of apoptosis in human HL60 cells assessed as necrotic cells at 2 uM after 24 hrs by Annexin V-PE/7AAD staining based flow cytometry (reference value: 1.08%); type: functional
[24] = Induction of nanoparticle formation in DMSO/deionized water at 1.5 mg/ml
HL-60 [25] = test: Induction of apoptosis in human HL60 cells assessed as downregulation of Bcl2 expression up to 4 uM after 24 hrs by Western blot method; type: functional, cell-based; outline: as §1
Homo sapiens [26] = organism: Homo sapiens; test: Inhibition of PI3K in human HL60 cells assessed as reduction in Akt phosphorylation at Ser473-residue up to 4 uM after 24 hrs by Western blot method; type: cell-based; outline: as §1
HL-60 [27] = test: Induction of apoptosis in human HL60 cells assessed as PARP cleavage up to 4 uM after 24 hrs by Western blot method; type: functional, cell-based; outline: as §1
[28] = Induction of nanoparticle formation in DMSO/deionized water after 25 days by dynamic light scattering assay
[29] = target: Serine/threonine-protein kinase mTOR (Homo sapiens) (UniProt P42345); test: Inhibition of mTOR in human HL60 cells assessed as reduction in P70S6K phosphorylation at Thr389-residue up to 4 uM after 24 hrs by Western blot method; type: cell-based; outline: as §1
HL-60 [30] = test: Induction of apoptosis in human HL60 cells assessed as necrotic cells at 10 uM after 24 hrs by Annexin V-PE/7AAD staining based flow cytometry (reference value: 1.08%); type: functional
HL-60 [31] = test: Induction of apoptosis in human HL60 cells assessed as late apoptotic cells at 10 uM after 24 hrs by Annexin V-PE/7AAD staining based flow cytometry (reference value: 3.64%); type: functional
HL-60 [32] = test: Induction of apoptosis in human HL60 cells assessed as downregulation of Bcl2 expression up to 10 uM after 24 hrs by Western blot method; type: functional, cell-based; outline: as §1
HL-60 [33] = test: Induction of apoptosis in human HL60 cells assessed as early apoptotic cells at 10 uM after 24 hrs by Annexin V-PE/7AAD staining based flow cytometry (reference value: 4.42%); type: functional
Homo sapiens [34] = organism: Homo sapiens; test: Inhibition of PI3K in human HL60 cells assessed as reduction in Akt phosphorylation at Ser473-residue up to 10 uM after 24 hrs by Western blot method; type: cell-based; outline: as §1
HL-60 [35] = test: Induction of apoptosis in human HL60 cells assessed as live cells at 10 uM after 24 hrs by Annexin V-PE/7AAD staining based flow cytometry (reference value: 90.9%); type: functional
HL-60 [36] = test: Induction of apoptosis in human HL60 cells assessed as PARP cleavage up to 10 uM after 24 hrs by Western blot method; type: functional, cell-based; outline: as §1
[37] = target: Serine/threonine-protein kinase mTOR (Homo sapiens) (UniProt P42345); test: Inhibition of mTOR in human HL60 cells assessed as reduction in P70S6K phosphorylation at Thr389-residue up to 10 uM after 24 hrs by Western blot method; type: cell-based; outline: as §1
[38] = Aqueous solubility of the compound in water by HPLC method; type: physicochemical

SMILES: C[C@H]1[C@H](C)CC[C@]2(C(=O)O)CC[C@]3(C)C(=CC[C@@H]4[C@@]5(C)CC[C@H](O)C(C)(C)[C@@H]5CC[C@]43C)[C@H]12 [URSOLIC ACID]
growth inhibition (GI) (HL-60 [1]): inactive | Activity (HL-60 [2]): 2.43% | Activity (HL-60 [3]): 13.3% | growth inhibition (GI) (HL-60 [4]): inactive | Activity (HL-60 [5]): 0.835% | Activity (HL-60 [6]): 83.4% | Activity (HL-60 [7]): Dose-dependent effect | inhibition (Homo sapiens [8]): Active | growth inhibition (GI) (HL-60 [9]): inactive | inhibition [10]: Active | growth inhibition (GI) (HL-60 [11]): inactive | growth inhibition (GI) (HL-60 [12]): inactive | Activity (HL-60 [13]): Active | Activity (HL-60 [14]): inactive | IC50 (HL-60 [15]): > 40 µM | growth inhibition (GI) (HL-60 [16]): inactive | growth inhibition (GI) (HL-60 [17]): inactive | Activity (HL-60 [18]): Dose-dependent effect

SMILES: C[C@H]1[C@H](C)CC[C@]2(C(=O)O)CC[C@]3(C)C(=CC[C@@H]4[C@@]5(C)Cc6c[nH]nc6C(C)(C)[C@@H]5CC[C@]43C)[C@H]12
inhibition of growth at 10 µM (HL-60 [1]): 79.5% | Activity (HL-60 [30]): 0.231% | Activity (HL-60 [31]): 3.98% | inhibition of growth at 40 µM (HL-60 [4]): 94.7% | Activity (HL-60 [32]): Active | Activity (HL-60 [7]): Dose-dependent effect | Activity (HL-60 [33]): 19.5% | inhibition of growth at 20 µM (HL-60 [9]): 93.2% | inhibition (Homo sapiens [34]): Active | Activity (HL-60 [35]): 76.3% | inhibition of growth at 2.5 µM (HL-60 [11]): 8.55% | inhibition of growth at 0.63 µM (HL-60 [12]): 5.36% | IC50 (HL-60 [15]): 6.26 µM | inhibition of growth at 5 µM (HL-60 [16]): 16.3% | inhibition of growth at 1.25 µM (HL-60 [17]): 7.54% | Activity (HL-60 [36]): Active | Activity (HL-60 [18]): Dose-dependent effect | inhibition [37]: Active

Continued, in another order:

Stability [21]: Stable | IC50 (HL-60 [15]): 0.91 µM
SMILES: C[C@H]1[C@H](C)CC[C@]2(C(=O)N3CCNCC3)CC[C@]3(C)C(=CC[C@@H]4[C@@]5(C)Cc6cn[nH]c6C(C)(C)[C@@H]5CC[C@]43C)[C@H]12 [listing 1 of 2 here]
inhibition of growth at 10 µM (HL-60 [1]): 95% | inhibition of growth at 40 µM (HL-60 [4]): 94% | Activity (HL-60 [19]): 76.5% | Activity (HL-60 [20]): 19.1% | Activity (HL-60 [22]): 3.89% | inhibition of growth at 20 µM (HL-60 [9]): 93.5% | inhibition of growth at 2.5 µM (HL-60 [11]): 86% | Activity (HL-60 [23]): 0.439% | inhibition of growth at 0.63 µM (HL-60 [12]): 14.7% | inhibition of growth at 5 µM (HL-60 [16]): 91.6% | inhibition of growth at 1.25 µM (HL-60 [17]): 66.4%

inhibition [29]: Active
SMILES: C[C@H]1[C@H](C)CC[C@]2(C(=O)N3CCNCC3)CC[C@]3(C)C(=CC[C@@H]4[C@@]5(C)Cc6cn[nH]c6C(C)(C)[C@@H]5CC[C@]43C)[C@H]12 [listing 2 of 2 here]
Activity [24]: Active | Activity (HL-60 [7]): Dose-dependent effect | Activity (HL-60 [25]): Active | inhibition (Homo sapiens [26]): Active | Activity (HL-60 [27]): Active | Activity [28]: Active | Activity (HL-60 [18]): Dose-dependent effect

solubility [38]: > 150 µg/mL
SMILES: C[C@H]1[C@H](C)CC[C@]2(C(=O)N3CCNCC3)CC[C@]3(C)C(=CC[C@@H]4[C@@]5(C)Cc6cn[nH]c6C(C)(C)[C@@H]5CC[C@]43C)[C@H]12.Cl
